By IC50 is commonly meant the concentration that inhibits the measured activity by half. A word on the inhibition in vivo: it is the share of the control response that was lost under treatment. Low values mean a weak effect, high ones a strong effect. Broadly, the Tmax is the time at which the peak concentration occurs. What is called half-life is the time in which the quantity being followed falls by half. Read a high half-life as slow decline. As a reminder, the Cmax is the peak of the concentration-time curve. As usually defined, the AUC(0-t) is exposure summed from dosing to a finite time, without extrapolation to infinity.

The text below walks through data of ChEMBL document CHEMBL1148030, “Substituted 6-amino-4H-[1,2]dithiolo[4,3-b]pyrrol-5-ones: synthesis, structure-activity relationships, and cytotoxic activity on selected human cancer cell lines” (Bioorg Med Chem, 2007).

Active and inactive are the calls of the source. The calls are words filed in the database; no cut-off is given here.

One data set deals with LCC6. In words: Induction of apoptosis in human LCC6 cells by annexin V apoptosis assay. The class given is functional, cell-based.
Data set [1] deals with NCI-H460. In words: Cytotoxicity against human H460 cells after 48 hrs by MTT assay. The class given is functional, cell-based. Conditions: NCI-H460, 48 h.
The nature of data set [2]: Cytotoxicity against human LCC6 cells after 48 hrs by MTT assay. It is filed as functional, cell-based. Particulars: LCC-6, 48 h.
A further data set concerns Endothelial cell. As to the kind of experiment: Induction of apoptosis in human endothelial cells by annexin V apoptosis assay. The class given is functional, cell-based.
For data set [3], the system named is NCI-H460. As to the kind of experiment: Induction of apoptosis in human H460 cells by annexin V apoptosis assay. The class given is functional, cell-based.
The test system of data set [4] is SK-MEL-28. As to the kind of experiment: Antitumor activity against VEGF expressing human SK-MEL-28 cells xenografted in mouse assessed as loss of body weight at 5 to 10 mg/kg, ip after 24 days. It is filed as functional, organism-based. In a few lines: (§1)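 SK-MEL-28 V+ cells (engineered to overexpress VEGF) of over 95% viability were used to grow primary tumours in mice. These tumours were cut into 1 mm³ explants and implanted subcutaneously. Once tumours were palpable, mice were randomized and dosed intraperitoneally for 24 days: daily at 5 or 10 mg/kg, or every second day at 20 mg/kg. Tumours were measured by caliper every 2–5 days. Body weight and histology were assessed for toxicity.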
In general terms: In xenograft studies the graft and the host belong to different species.

Data set [5] is described as follows: Inhibition of tumor growth in human SK-MEL-28V+ cells xenografted in mouse at 20 mg/kg, ip administered every altenative day for 24 days. Particulars: 576 h, route intraperitoneal. It is filed as functional. In a few lines: as §1
Data set [6] is described as follows: Tmax in mouse at 36.8 umol/kg, ip. Conditions: in vivo.
A short description of data set [7]: Half life in mouse at 36.8 umol/kg, ip. Particulars: in vivo.
The nature of data set [8]: Plasma clearance in mouse at 36.8 umol/kg, ip.
Data set [9] in a line: Cmax in mouse at 36.8 umol/kg, ip within 30 mins. Particulars: in vivo.
A short description of data set [10]: AUC (0 to 480 mins) in mouse at 36.8 umol/kg, ip. Particulars: plasma.
The test system of a further data set is Mus musculus. In words: Toxicity in VEGF expressing human SK-MEL-28 cells xenografted in mouse assessed as effect on histological indications at 5 to 10 mg/kg, ip daily for 24 days. Conditions: in vivo.
Data set [11] relates to SK-MEL-28. As to the kind of experiment: Inhibition of tumor growth in VEGF expressing human SK-MEL-28 cells xenografted in mouse at 10 mg/kg, ip administered every altenative day for 24 days. The class given is functional. Conditions: SK-MEL-28, ip, 576 h, route intraperitoneal.
A short description of data set [12]: Tmax in mouse at 38.2 umol/kg, ip. Particulars: in vivo.
Data set [13] is described as follows: Half life in mouse at 38.2 umol/kg, ip. Conditions: in vivo.
Data set [14] can be described thus: Plasma clearance in mouse at 38.2 umol/kg, ip.
Data set [15] is described as follows: Cmax in mouse at 38.2 umol/kg, ip within 30 mins. Particulars: in vivo.
Data set [16] is described as follows: AUC (0 to 480 mins) in mouse at 38.2 umol/kg, ip. Particulars: plasma.

As for `COc1ccc(-n2c3cssc-3c(NC(=O)c3cc(F)cc(F)c3)c2=O)c(OC)c1`, the result in the data set on LCC6, in the data set with Endothelial cell and in the data set with NCI-H460 [3] was Active. The 50% inhibitory concentration (IC50) worked out at 0.011 µM with NCI-H460 [1] and 0.349 µM in [2].

Turning to `COc1ccc(-n2c3cssc-3c(NC(=O)c3cc(C(F)(F)F)cc(C(F)(F)F)c3)c2=O)c(OC)c1`, the outcome in the data set with LCC6, in the data set on Endothelial cell, in the data set with SK-MEL-28 [4] and in the data set with NCI-H460 [3] was Active. Further, the half-inhibitory concentration (IC50) amounted to 0.13 µM in the data set on NCI-H460 [1] and 0.16 µM in data set [2]. In addition, in data set [5], the inhibition in vivo at 20 mg/kg was determined as 58%. In addition, in data set [6], the Tmax was 0.5 h. Also, the half-life in data set [7] was found to be 2.67 h. Moreover, in data set [8], the clearance worked out at 0.174 L/h/kg. In data set [9], the concentration peaked (Cmax) at 57 µM. The AUC(0-t) at 8 h in data set [10] was 210 µM·h. Further, the outcome with Mus musculus was Active.

Turning to `O=C(Nc1c2sscc-2n(Cc2ccccc2)c1=O)c1cc(C(F)(F)F)cc(C(F)(F)F)c1`, the result in the data set on LCC6, in the data set with Endothelial cell and in the data set with NCI-H460 [3] was Active. In addition, the IC50 with NCI-H460 [1] came out at 0.706 µM; in [2] it was 1.18 µM.

On to `CCCCC(C)C(=O)Nc1c2sscc-2[nH]c1=O` (stereo not drawn), for which the result with LCC6, in the data set with Endothelial cell and in the data set on NCI-H460 [3] was Active. The 50% inhibitory concentration (IC50) (in the data set with NCI-H460 [1]; in [2]) was 0.2 µM in each case.

In the data set with SK-MEL-28 [11], `CC(=O)O[C@H]1C(=O)[C@@]2(C)[C@H]([C@H](OC(=O)c3ccccc3)[C@]3(O)C[C@H](OC(=O)[C@H](O)[C@@H](NC(=O)c4ccccc4)c4ccccc4)C(C)=C1C3(C)C)[C@]1(OC(C)=O)CO[C@@H]1C[C@@H]2O` [PACLITAXEL] came in with an inhibition in vivo at 10 mg/kg of 37%.

Consider `CC(=O)Nc1c2sscc-2n(-c2ccc(C)cc2)c1=O`, for which the result in the data set with LCC6, in the data set with Endothelial cell and with NCI-H460 [3] was Active. The concentration for half-maximal inhibition (IC50) turned out to be 0.044 µM with NCI-H460 [1] and 0.22 µM in data set [2].

For the compound `COc1ccc(-n2c3cssc-3c(NC(C)=O)c2=O)c(OC)c1`, the result with LCC6, with Endothelial cell and in the data set on NCI-H460 [3] was Active. For the same compound, the 50% inhibitory concentration (IC50) in the data set on NCI-H460 [1] amounted to 0.03 µM; in [2], 0.19 µM.

As to `COc1ccc(-n2c3cssc-3c(NC(=O)C(F)(F)F)c2=O)cc1`, the result in the data set on LCC6, in the data set on Endothelial cell and in the data set on NCI-H460 [3] was Active. Further, the IC50 came to 0.19 µM in the data set with NCI-H460 [1] and 0.22 µM in data set [2].

With `CC(C)c1c(O)cc(C(=O)Nc2c3sscc-3n(Cc3ccccc3)c2=O)cc1O`, the outcome in the data set on LCC6, with Endothelial cell and in the data set with NCI-H460 [3] was Active. Besides, the results for the half-inhibitory concentration (IC50) (in the data set on NCI-H460 [1]; in data set [2]) were 0.17 µM and 0.25 µM, respectively.

Take `COc1ccc(C(=O)Nc2c3sscc-3n(-c3ccc(OC)cc3OC)c2=O)c(OC)c1`: the outcome with LCC6, with Endothelial cell and in the data set on NCI-H460 [3] was Active. Besides, the IC50 with NCI-H460 [1] came to 0.011 µM; in data set [2], 0.251 µM.

`COc1ccc(-n2c3cssc-3c(NC(=O)c3cccs3)c2=O)c(OC)c1`: the result with LCC6, in the data set with Endothelial cell and in the data set on NCI-H460 [3] was Active. Moreover, the IC50 in the data set with NCI-H460 [1] was determined as 0.008 µM; in [2], 0.21 µM.

Regarding `CC(=O)Nc1c2sscc-2n(Cc2ccccc2)c1=O`, the result in the data set on LCC6, in the data set on Endothelial cell and in the data set with NCI-H460 [3] was Active. Also, the IC50 with NCI-H460 [1] came out at 0.9 µM.

For the compound `COc1ccc(-n2c3cssc-3c(NC(=O)c3ccc(C(F)(F)F)cc3)c2=O)c(OC)c1`, the result in the data set with LCC6, in the data set on Endothelial cell and with NCI-H460 [3] was Active. The IC50 came to 0.007 µM in the data set on NCI-H460 [1] and 0.085 µM in data set [2].

For `CC(C)c1ccc(-n2c3cssc-3c(NC(=O)c3cc(O)c(C(C)C)c(O)c3)c2=O)cc1`, the result with LCC6, in the data set on Endothelial cell and with NCI-H460 [3] was Active. Further, the IC50 in the data set with NCI-H460 [1] was found to be 0.15 µM; in [2] it was 0.04 µM.

Consider `COc1ccc(-n2c3cssc-3c(NC(=O)C(F)(F)F)c2=O)c(OC)c1`, for which the result in the data set on LCC6, with Endothelial cell and in the data set with NCI-H460 [3] was Active. In addition, the figures for the 50% inhibitory concentration (IC50) (in the data set with NCI-H460 [1]; in data set [2]) were 0.17 µM and 0.06 µM, respectively.

As to `COc1ccc(-n2c3cssc-3c(NC(C)=O)c2=O)cc1`, the outcome with LCC6, with Endothelial cell and in the data set on NCI-H460 [3] was Active. Moreover, the IC50 in the data set with NCI-H460 [1] was found to be 0.053 µM; in data set [2], 0.22 µM.

In the case of `COc1ccc(-n2c3cssc-3c(NC(=O)c3ccco3)c2=O)c(OC)c1`, the result in the data set on LCC6, in the data set with Endothelial cell and in the data set on NCI-H460 [3] was Active. Besides, the half-maximal inhibitory concentration (IC50) came out at 0.05 µM in the data set on NCI-H460 [1] and 0.028 µM in data set [2].

For `COc1ccc(-n2c3cssc-3c(NC(=O)c3cc(O)c(C(C)C)c(O)c3)c2=O)c(OC)c1`, the result in the data set on LCC6, in the data set with Endothelial cell and in the data set on NCI-H460 [3] was Active. For the same compound, the IC50 in the data set on NCI-H460 [1] was 0.072 µM; in [2], 0.07 µM. Further, the time to peak (Tmax) in data set [12] was 3 min. The compound also registered a half-life in data set [13] of 1.57 h. The compound further registered a clearance in data set [14] of 0.378 L/h/kg. The highest level in data set [15] (Cmax) was 106 µM. In addition, the exposure AUC(0-t) at 8 h in [16] is 102 µM·h.
